# RGS4 pot – RGS4 potentiation or activation. AID 463111. 0.92% of 310,000 active. HEK293 M3R/inducible RGS4, carbachol calcium flux Fluo4; hits give low values. B-score at 10 µM;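 active means B-score of the integrated calcium signal more than 4 SD below the library mean, with starting fluorescence not abnormally high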;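 further: negative B-score means reduced calcium response which marks RGS4 activation or potentiation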
#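 System – HEK293 FlpIn-TREx cells, stable M3R, doxycycline-inducible RGS4 · Reagent – ECmax carbachol challenge · Times – compound preincubation 20 min at room temperature before agonist · Technique – Fluo4 fluorescence kinetic imaging of calcium · Measure – B score of integrated Fluo4 ratio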
# MrgX1 allo act – allosterically activates human MrgX1 receptor signaling; Q96LB2; MrgX1-HEK293, Fluo-4 calcium flux, FDSS; hits give high values; B-score at 10 µM; 0.63% of 310,000 active; AID 588675;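 active means plate-corrected calcium response at least 3 library SD above typical, normal starting fluorescence, not activating the receptor alone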;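 further: compound read alongside a low EC10 to EC30 dose of BAM8-22 agonist; peak minus trough fluorescence over baseline measured at the second addition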
# Target sequence (Q96LB2 whole entry, looked up): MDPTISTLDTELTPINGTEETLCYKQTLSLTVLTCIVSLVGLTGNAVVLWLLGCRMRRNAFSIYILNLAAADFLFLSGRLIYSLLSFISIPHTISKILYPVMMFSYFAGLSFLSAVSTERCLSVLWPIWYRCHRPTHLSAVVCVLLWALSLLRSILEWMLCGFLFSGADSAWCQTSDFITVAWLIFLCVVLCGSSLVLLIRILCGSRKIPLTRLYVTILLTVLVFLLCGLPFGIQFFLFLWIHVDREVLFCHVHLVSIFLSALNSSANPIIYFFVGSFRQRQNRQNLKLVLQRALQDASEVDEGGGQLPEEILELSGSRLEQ
# RGS4 block – human RGS4 inhibition. P49798. HEK293 M3R/RGS4 inducible, Fluo-4 calcium flux; hits give high values; triggered by carbachol at its EC20. B-score at 10 µM. 0.45% of 310,000 active;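 active means B-score, a plate-corrected calcium signal, over three deviations above library mean, with baseline fluorescence within five deviations of library mean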;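 further: RGS4 expression induced by doxycycline in cells with stable M3 receptor; B-score is computed from the integrated fluorescence ratio over baseline after carbachol; higher B-score means a larger calcium signal and so more RGS4 inhibition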
# Target sequence (P49798 whole entry, looked up): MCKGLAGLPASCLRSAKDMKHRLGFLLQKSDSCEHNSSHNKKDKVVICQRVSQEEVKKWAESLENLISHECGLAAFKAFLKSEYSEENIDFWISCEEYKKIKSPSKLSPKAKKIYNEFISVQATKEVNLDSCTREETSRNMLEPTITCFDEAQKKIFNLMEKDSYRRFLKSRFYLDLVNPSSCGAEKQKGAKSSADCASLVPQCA
# MrgX1 agonist – agonists of human MrgX1 receptor. Q96LB2. MrgX1-HEK293 cells, Fluo-4 calcium fluorescence, agonist mode; hits give high values. B-score at 10 µM. 0.44% of 310,000 active. AID 588627;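 active means calcium response B-score plate-corrected fluorescence ratio at least 3 library SD, with starting fluorescence B-score inside 5 SD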
#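 System – MrgX1-expressing HEK293 cells · Incubation – cells plated overnight, dye loaded 0.5 h 37 °C, 0.5 h room temperature · Technique – kinetic Fluo-4 NW fluorescence of intracellular calcium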
# MrgX1 antag – human MrgX1 receptor antagonism, primary screen | B-score at 10 µM | Q96LB2 | MRGX1-HEK293 calcium flux, Fluo-4, BAM8-22 antagonism; hits give low values | 1.3% of 310,000 active;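 active means calcium-response B-score plate-corrected more than 3 library SD below zero, starting fluorescence within 5 deviations, no agonist response on first addition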;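 further: peak minus trough fluorescence over baseline after final BAM8-22 challenge near maximal dose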
# The depositor's hits bear a star; i = inactive; x = no result shown. Rows were chosen to be rich in hits. Some 3.5% of all compounds tested hit in one or more screens of this group.
SMILES,RGS4 pot,MrgX1 allo act,RGS4 block,MrgX1 agonist,MrgX1 antag
CCOc1cc(CN2CCCCC2)ccc1OC,i,i,i,i,i
CN(Cc1cccnc1)C(=O)c1cc(COc2ccc3c(c2)CCCC3)on1,i,i,i,i,i
CCc1cc[n+](-c2nc3ccccc3nc2[N-]S(=O)(=O)c2ccc(Br)s2)cc1,i,i,i,i,-6.5*
COc1cc(/C=N/OCC(=O)Nc2ccc(OC(F)F)cc2)ccc1OCc1ccccc1,-7*,i,i,i,i
Nc1cc([N+](=O)[O-])cc2oc(-c3ccccc3)cc12,i,i,i,i,i
Cc1ccc2c(c1)C(c1ccccc1)N(C(=O)c1c(F)cccc1Cl)CC(=O)N2 (stereo not given),i,i,i,i,i
CCn1c(COC(=O)CNC(=O)c2ccccc2)nc2cc(S(=O)(=O)N(C)C)ccc21,i,i,i,i,i
O=C(COC(=O)c1ccccc1[N+](=O)[O-])Nc1nnc(-c2ccccc2)o1,i,i,i,i,i
CCCC[n+]1c2ccccc2cc2ccccc21,i,i,i,32*,i
COc1ccccc1CN1CCC(CNS(=O)(=O)c2cc(-c3cc(C)no3)ccc2OC)CC1,-7.6*,i,i,i,i
CCN(CC)c1ccc(/C=C(/C#N)C(=O)NCc2ccccc2)o1,i,7*,i,i,i
CCN(CC)C(=O)c1sc2nc(-c3cccs3)cc(-c3cccs3)c2c1N,i,i,i,i,-7.2*
O=C(Nc1ccc(Cl)c([N+](=O)[O-])c1)C(Sc1ccccc1)c1ccccc1 (stereo not given),-8.6*,i,i,i,i
COc1cccc(CNC(=O)C2CCC(CNc3c(N4CCC(C)CC4)c(=O)c3=O)CC2)c1 (stereo not given),i,i,i,i,i
CC(C)Cc1ccc(S(=O)(=O)NCC2CCCO2)cc1 (stereo not given),i,i,i,i,i
COc1ccc(OC)c(/C=C2/Sc3ccccc3C2=O)c1,i,8.7*,i,i,i
CCCCCC(=O)NNC(=S)NC(=O)c1ccc([N+](=O)[O-])cc1,i,i,i,61*,i
COc1ccccc1N(C(=O)c1ccco1)C(C(=O)NC1CCCCC1)c1cc(OC)c(OC)c(OC)c1 (stereo not given),i,i,i,i,i
CCOC(=O)CCSc1nc(C(C)(C)C)cc(C(F)(F)F)c1C#N,-7.2*,i,i,i,i
COc1cc(-c2noc(C)c2-c2ccc3[nH]ccc3c2)cc(OC)c1OC,-7.2*,i,i,i,i
CSC1=NC(C(Cl)(Cl)Cl)N=C(c2ccccc2)N1 (stereo not given),i,i,i,i,i
Oc1ccc(CCNc2ncnc3ccc(Cl)cc23)cc1,i,i,i,i,-5.6*
COc1ccccc1N(Cc1ccccc1)S(=O)(=O)c1cccc(C(=O)Nc2cccc(C)n2)c1,i,i,i,i,i
COc1ccccc1-c1nnn(CC#N)n1,i,i,i,i,-7.5*
Clc1ccc(SCCn2ccnc2)cc1,i,i,i,i,i
SMILES,RGS4 pot,MrgX1 allo act,RGS4 block,MrgX1 agonist,MrgX1 antag
C(=N/Nc1nc(-c2ccccc2)cc(-c2ccccc2)n1)/c1cccnc1,-7.1*,i,i,i,i
CCCC(=O)OCCNC(=O)c1cc2ccccc2oc1=O,i,i,i,i,-5.4*
COC(=O)c1cc(S(=O)(=O)NCC2CCN(CCc3cccs3)CC2)c[nH]1,i,i,i,i,i
COC(=O)C(C)(C)ONC(=O)Nc1ccc(Br)cc1,i,i,i,i,i
C#CCOCCOCCOCCNc1nc(N2CCN(C(=O)[C@H](CCCCN)n3cc(C(N)CO)nn3)CC2)nc(N2CCN(C(=O)[C@H](CCC(=O)O)n3cc(C(N)[C@H](C)CC)nn3)CC2)n1 (stereo not given in full),i,i,i,i,-4.5*
C=CCO/N=C(/CCC)C1=C(N)CC(C)(C)CC1=O,i,i,i,i,i
Cc1cc(NC(=O)C2C3C(=O)N(CC4CCCO4)C(C(=O)NCc4ccccc4)C34C=CC2(C)O4)no1 (stereo not given),i,i,i,i,i
CCN1CCN(Cc2ccc(NC(=O)c3ccc(C)c(NC(=O)c4ccno4)c3)cc2C(F)(F)F)CC1,i,i,i,i,i
CCOC(=O)c1cnc(Nc2nc3ccccc3o2)nc1CSc1ncccn1,i,i,i,i,-5.6*
Cc1cc(C)c(C(N)=O)c(Nc2cccc(Cl)c2C)n1,i,i,i,i,i
CCN1/C(=C/C=C/c2oc3ccc4ccccc4c3[n+]2CC)Oc2ccc3ccccc3c21,-9*,i,i,i,-7.8*
Cc1ccc(NC(=O)/C(Cl)=C/c2ccccc2)cc1C,i,9*,i,i,i
COc1ccccc1C(CNC(=O)c1ccc(NS(=O)(=O)c2ccc3c(c2)OCCO3)cc1)N(C)C (stereo not given),i,i,i,i,i
COc1ccc(C(=O)CCN2CCN(c3ccccc3OC)CC2)cc1,i,i,i,i,i
Cc1c(CCO)c(=O)[nH]n1S(=O)(=O)c1ccc(Cl)cc1Cl,i,i,i,i,i
COc1cc(Cl)ccc1NC(=O)COc1ccccc1C(=O)NN,i,i,i,i,i
O=C1C(Cc2cccc([N+](=O)[O-])c2)SC(=Nc2ccccc2)N1c1ccccc1 (stereo not given),i,i,i,i,i
Cc1nn(Cc2ccccc2)c(Cl)c1/C=C/C(=O)OC(C)C(=O)N1CCCC1 (stereo not given),i,i,i,i,-5.9*
COc1ccc(NC(=O)c2ccc(-c3ccc([N+](=O)[O-])cc3)o2)cc1OC,i,i,i,i,-5.3*
COc1ccc(C2(CNC(=O)c3cccc([N+](=O)[O-])c3)CCOCC2)cc1,i,i,i,i,i
CCCc1cc2c(cc1NC(=O)c1ccco1)OCO2,i,i,i,i,i
C/C(=C\c1ccccc1)C(=O)N1CCN(c2cccc(C(F)(F)F)c2)CC1,i,i,i,i,-4.9*
O=C(CCC1CCCCC1)NCCN1C2=NC[C@@H](Cc3ccccc3)N2C[C@H]1Cc1ccc(O)cc1,-7.1*,i,i,i,i
Cn1c(N)c(C(=O)Nc2cccc(Cl)c2)c(=O)n(C)c1=O,i,i,i,i,i
